Ratio IC50 and Activity data for two compounds are collected here from ChEMBL document CHEMBL4765368, “Structure guided design and synthesis of furyl thiazolidinedione derivatives as inhibitors of GLUT 1 and GLUT 4, and evaluation of their anti-leukemic potential” (Eur J Med Chem, 2020).

Molecules are shown by their SMILES.

For one test, the species on record is Homo sapiens. Nature of the test: Selectivity ratio of IC50 for inhibition of transport activity of human GLUT4 expressed in hexose transporter deficient W4000fgy1 erg4 yeast cells to IC50 for inhibition of transport activity of human GLUT1 expressed in hexose transporter deficient VW4000fgy1 yeast cells. Format: cell-based. The gist of the method:
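GLUT1 (VW4000fgy1) or GLUT4 (VW4000fgy1erg4) hxt0 yeast were grown on maltose and then glucose and resuspended in PBS pH 7.4 at OD600 ~10. Compound was used at 0.1–100 μM, final 1% DMSO. Uptake of 5 mM 14C-glucose over 10 min was stopped with ice-cold quench buffer, filtered and counted by scintillation. IC50 was taken from dose-response curves of three independent measurements.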

The test system of test [1] is CCRF-CEM. Put plainly: Induction of apoptosis in human CCRF-CEM cells assessed as necrotic cells at CC50 measured after 24 hrs by AnnexinV-FITC/propidium iodide staining based flow cytometry analysis relative to control. Type of test: functional. Put shortly: (§1)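 CCRF-CEM cells in RPMI with 10% FBS were seeded in 24-well plates, incubated overnight, given fresh medium, then treated for 24 h. Cells were PBS-washed, spun at 500 g for 5 min at 4 °C, and resuspended in ice-cold binding buffer. They were stained with annexin V-FITC and PI for 15 min on ice in the dark, then read by flow cytometry. Untreated cells were the negative control; triplicates.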
On the technique in general: Flow cytometry measures light scatter and fluorescence of single cells or particles in a stream.

Test [2] relates to CCRF-CEM. Nature of the test: Induction of apoptosis in human CCRF-CEM cells assessed as early apoptotic cells at CC50 measured after 24 hrs by AnnexinV-FITC/propidium iodide staining based flow cytometry analysis relative to control. Type of test: functional. Put shortly: as §1
Test [3] has as its system CCRF-CEM. Put plainly: Induction of apoptosis in human CCRF-CEM cells assessed as live cells at CC50 measured after 24 hrs by AnnexinV-FITC/propidium iodide staining based flow cytometry analysis (reference value: 92.15%). Format: functional. Put shortly:
as §1

Test [4] deals with CCRF-CEM. Put plainly: Cell cycle arrest in human CCRF-CEM cells assessed as decrease in accumulation at G2/M phase measured after 72 hrs by NIM-DAPI staining based flow cytometry. Type of test: functional. Put shortly: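 An asynchronous CEM culture was seeded at 100,000 cells/well in 1 mL complete RPMI and exposed to 10, 25 or 50 μM for 72 h. Controls were untreated cells, DMSO and hydrogen peroxide. Cells were pelleted at 262 g, resuspended, and stained with NIM-DAPI, which permeabilizes and stains DNA in one step. About 100,000 events per sample were read by flow cytometry. Triplicates.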

In the case of `O=C(CN1C(=O)S/C(=C/c2ccco2)C1=O)Nc1ccc(Cl)c(Cl)c1`, the Ratio IC50 in the test filed under Homo sapiens stood at 10.
Consider `O=C(CN1C(=O)S/C(=C/c2ccco2)C1=O)Nc1nc2ccccc2s1`, for which the Activity with CCRF-CEM [1] was 16.6%; in the test on CCRF-CEM [2], 1.38%; in the test on CCRF-CEM [3] it was 26.14%; with CCRF-CEM [4] it was “Dose-dependent effect”.
